Test results as given in paper PMC2635573 (Molecular pharmacology, 2008).
Where two headings read alike, the source gives them in different places. Non-standard residues stand in square brackets, D forms with d. Residues, ends and D or L forms follow the SMILES beside them. *: point of attachment. X1 = COC1=CC(=O)N(C(=O)[C@@H](O*)C(C)C)[C@H]1Cc1ccccc1; NMe2Val = CC(C)[C@@H](C(=O)*)N(C)C; NMeV = CN[C@H](C(=O)O)C(C)C; Cbz = O=C(OCc1ccccc1)*; NHtBu = CC(C)(C)N*

Tests used:
CCRF-CEM leukemia cells = experiment: cells; format: cell-based, human; details: for -fold difference in IC50 (+ BCPP versus − BCPP) / IC50: 24 h; for IC50: read-out: IC50 − BCPP
[1] = system: Burkitt lymphoma CA46 cells; experiment: Inhibition of growth of CA46 cells; format: cell-based, human
Outline: (§1)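 Suspension lines were grown in RPMI 1640 with 5% fetal bovine serum (10% for CA46) at 37°C in humidified 5% CO₂. Test compound was added in DMSO (0.1% final) at varying concentrations. Growth was measured as cell number with a particle counter, and the IC₅₀ was derived from it.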

[2] = molecular target: purified bovine brain tubulin (Bos taurus, UniProt P81947+Q6B856); experiment: Inhibition of tubulin assembly; format: biochemical
purified bovine brain tubulin, sequence (P81947 whole entry): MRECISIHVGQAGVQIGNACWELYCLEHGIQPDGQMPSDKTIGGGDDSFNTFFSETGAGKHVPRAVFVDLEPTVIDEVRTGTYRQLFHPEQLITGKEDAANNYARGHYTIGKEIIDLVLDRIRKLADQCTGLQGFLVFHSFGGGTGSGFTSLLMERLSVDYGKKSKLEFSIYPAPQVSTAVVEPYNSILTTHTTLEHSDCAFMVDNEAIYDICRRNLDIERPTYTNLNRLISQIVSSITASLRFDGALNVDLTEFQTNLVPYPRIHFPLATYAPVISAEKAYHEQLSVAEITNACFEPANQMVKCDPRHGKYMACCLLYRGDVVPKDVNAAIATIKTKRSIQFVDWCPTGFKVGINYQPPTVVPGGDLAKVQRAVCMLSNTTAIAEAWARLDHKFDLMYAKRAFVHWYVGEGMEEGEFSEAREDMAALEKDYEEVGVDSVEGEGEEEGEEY
purified bovine brain tubulin, sequence (Q6B856 whole entry): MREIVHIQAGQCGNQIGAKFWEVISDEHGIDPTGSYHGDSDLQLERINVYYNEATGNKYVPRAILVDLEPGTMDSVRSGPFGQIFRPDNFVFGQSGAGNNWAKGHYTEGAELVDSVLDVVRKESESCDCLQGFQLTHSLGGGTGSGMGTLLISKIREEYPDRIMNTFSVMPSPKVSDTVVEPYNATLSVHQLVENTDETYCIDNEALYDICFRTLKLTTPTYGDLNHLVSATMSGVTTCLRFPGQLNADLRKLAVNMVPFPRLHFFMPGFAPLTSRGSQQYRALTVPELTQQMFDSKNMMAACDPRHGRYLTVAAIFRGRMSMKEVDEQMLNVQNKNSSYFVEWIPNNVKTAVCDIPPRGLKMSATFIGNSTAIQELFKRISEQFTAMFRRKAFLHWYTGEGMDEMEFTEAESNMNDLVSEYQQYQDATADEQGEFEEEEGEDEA

P-glycoprotein = details: ref Aherne et al., 1996; cited from earlier work
SR cells [3] = experiment: Inhibition of cell growth, SR cells; format: cell-based, human; details: mean ± S.D.
Outline: as §1

RPMI-8226 cells [4] = experiment: [^3H]Tasidotin uptake and metabolism, RPMI-8226 cells; format: in vitro ADME, human; details: 0.1 μM [^3H]tasidotin, 16 h
Outline: (§2)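 Log-phase cells at ~10⁶ cells/ml were given 0.1 μM [³H]test compound for 16 h (CA46 also 5 min). Cells were centrifuged, washed twice in PBS pH 7.2 and sonicated in water. Extracts were boiled 5 min, clarified, and precipitated with 3 volumes of ethanol. Radiolabel and protein were measured in supernatants and pellets. Supernatants in 0.1% TFA were run on C18 HPLC (10–60% acetonitrile, 10 min, 40°C) with in-line radioactivity detection and peak areas. Pellet label was taken as protein-incorporated proline.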

[5] = system: SR, CCRF-CEM, and HL-60 (TB)
SR cells [6] = experiment: [^3H]Tasidotin uptake and metabolism, SR cells; format: in vitro ADME, human; details: 0.1 μM [^3H]tasidotin, 16 h
Outline: as §2

CCRF-CEM cells [7] = experiment: [^3H]Tasidotin uptake and metabolism, CCRF-CEM cells; format: in vitro ADME, human; details: 0.1 μM [^3H]tasidotin, 16 h
Outline: as §2

[8] = system: CA46, K-562, MOLT-4, and RPMI-8226; details: less sensitive cell lines, 0.1 μM [^3H]tasidotin, 16 h
CCRF-CEM cells [9] = experiment: Inhibition of cell growth, CCRF-CEM cells; format: cell-based, human; details: mean ± S.D.
Outline: as §1

[10] = system: CA46, K-562, MOLT-4, and RPMI-8226
[11] = system: SR, CCRF-CEM, and HL-60 (TB); remark: listed apart in the source
HL-60 (TB) cells [12] = system: HL-60 (TB) cells
K-562 cells [13] = experiment: Inhibition of cell growth, K-562 cells; format: cell-based, human; details: mean ± S.D.
Outline: as §1

RPMI-8226 cells [14] = experiment: Inhibition of cell growth, RPMI-8226 cells; format: cell-based, human; details: mean ± S.D.
Outline: as §1

NCI/ADR-RES = details: multidrug resistant, P-glycoprotein expressing
HL-60 (TB) cells [15] = system: HL-60 (TB) cells; remark: listed apart in the source
K-562 cells [16] = experiment: [^3H]Tasidotin uptake and metabolism, K-562 cells; format: in vitro ADME, human; details: 0.1 μM [^3H]tasidotin, 16 h
Outline: as §2

[17] = system: CA46 Burkitt lymphoma cells; experiment: [^3H]Tasidotin uptake and metabolism, CA46 cells; format: in vitro ADME, human; details: 0.1 μM [^3H]tasidotin
MOLT-4 cells [18] = experiment: [^3H]Tasidotin uptake and metabolism, MOLT-4 cells; format: in vitro ADME, human; details: 0.1 μM [^3H]tasidotin, 16 h
Outline: as §2

MOLT-4 cells [19] = experiment: Inhibition of cell growth, MOLT-4 cells; format: cell-based, human; details: mean ± S.D.
Outline: as §1

[20] = read-out: IC50 Growth of CA46 Cells, 48-h incubation at 37°C, increase in cell number
[21] = 16 h, % of supernatant radiolabel

With `O=C[C@@H]1CCCN1C(=O)[C@@H]1CCCN1C(=O)OCc1ccccc1` [BCPP, N-benzyloxycarbonylprolylprolinal] (Cbz-Pro-Pro-aldehyde) the “Effect of BCPP itself on the growth of the cells” value (CCRF-CEM leukemia cells; CCRF-CEM cells, 12.5 μM BCPP) was “negligible effects”.

In the case of `COc1ccc(/C=C\c2cc(OC)c(OC)c(OC)c2)cc1O` [Combretastatin A-4], the “Effect of BCPP on the inhibition of CCRF-CEM cell growth by the drug” value (CCRF-CEM leukemia cells; CCRF-CEM cells, 12.5 μM BCPP) is reported as “no effect”, the “-fold difference in IC50 (+ BCPP versus − BCPP)” value (from here on “-fold difference in IC50”) (CCRF-CEM leukemia cells; CCRF-CEM cells, 12.5 μM BCPP) is reported as 0.8 -fold and the IC50 (CCRF-CEM leukemia cells; Homo sapiens, CCRF-CEM) is reported as 2.3 ± 0.3 nM.

Molecule `CC[C@H](C)[C@@H]([C@@H](CC(=O)N1CCC[C@H]1[C@H](OC)[C@@H](C)C(=O)N[C@@H](Cc1ccccc1)c1nccs1)OC)N(C)C(=O)[C@@H](NC(=O)[C@H](C(C)C)N(C)C)C(C)C` [Dolastatin 10, reference compound] has an IC50 [1, 20] of 0.03 nM and an IC50 [2] of 0.8 ± 0.1 µM.

In the case of `COC1=CC(=O)N(C(=O)[C@@H](OC(=O)[C@@H]2CCCN2C(=O)[C@@H]2CCCN2C(=O)[C@H](C(C)C)N(C)C(=O)[C@@H](NC(=O)[C@H](C(C)C)N(C)C)C(C)C)C(C)C)[C@H]1Cc1ccccc1` [Dolastatin 15, reference compound] (NMe2Val-V[NMeV]PP-X1), the IC50 [1, 20] is listed as 3 nM, the IC50 [2] is listed as 5.6 ± 0.9 µM and the P-glycoprotein substrate (P-glycoprotein) is listed as “P-glycoprotein substrate”.

In the case of `CN(Cc1cnc2nc(N)nc(N)c2n1)c1ccc(C(=O)N[C@@H](CCC(=O)O)C(=O)O)cc1` [Methotrexate], the “Effect of BCPP on the inhibition of CCRF-CEM cell growth by the drug” value (CCRF-CEM leukemia cells; CCRF-CEM cells, 12.5 μM BCPP) is reported as “no effect”, the “-fold difference in IC50” value (CCRF-CEM leukemia cells; CCRF-CEM cells, 12.5 μM BCPP) is reported as 1.1 -fold and the IC50 (CCRF-CEM leukemia cells; Homo sapiens, CCRF-CEM) is reported as 7.3 ± 0.8 nM.

With `CC(C)[C@H](NC(=O)[C@H](C(C)C)N(C)C)C(=O)N(C)[C@H](C(=O)N1CCC[C@H]1C(=O)N1CCC[C@H]1C(=O)NC(C)(C)C)C(C)C` [Tasidotin] (NMe2Val-V[NMeV]PP-NHtBu) the IC50 (SR cells [3]) was 20 ± 1 nM, the “Free Proline in Supernatant” value (RPMI-8226 cells [4]) was 1.6 fmol / μg cell protein and the “Proline from Pellets” value (RPMI-8226 cells [4]) was 5.8 fmol / μg cell protein. The “Total Proline in Supernatant (All Forms)” value (RPMI-8226 cells [4]) was 31 ± 5%, the “Total Tasidotin-Derived Proline (Total Tasidotin Uptake)” value (shortened to “Total Tasidotin-Derived Proline”) (RPMI-8226 cells [4]) was 8.4 ± 3 fmol / μg cell protein and the “Free Proline in Supernatant” value (RPMI-8226 cells [4]; % of supernatant radiolabel) was 61%. For the same molecule, the “Proline in P5 in Supernatant” value (RPMI-8226 cells [4]; % of supernatant radiolabel) was 39 ± 5%, the IC50 ([1]; CA46 cells (Table 2), mean ± S.D.) was 100 ± 5 nM and the IC50 [1, 20] was 100 ± 5 nM. For the same molecule, the “Intracellular P5” value [5] was 5.2-7.7 fmol/μg cell protein, the “Share of total uptake as P5, average” value [5] was 29% and the “Share of total uptake as proline, average” value [5] was 71%. The “Free Proline in Supernatant” value (SR cells [6]) was 5.0 fmol / μg cell protein, the “Proline from Pellets” value (SR cells [6]) was 9.8 fmol / μg cell protein and the “Total Proline in Supernatant (All Forms)” value (SR cells [6]) was 51 ± 9%. For the same molecule, the “Total Tasidotin-Derived Proline” value (SR cells [6]) was 20 ± 5 fmol / μg cell protein, the “Free Proline in Supernatant” value (SR cells [6]; % of supernatant radiolabel) was 49% and the “Proline in P5 in Supernatant” value (SR cells [6]; % of supernatant radiolabel) was 51 ± 7%. The “Free Proline in Supernatant” value (CCRF-CEM cells [7]) was 11.5 fmol / μg cell protein, the “Total Proline in Supernatant (All Forms)” value (CCRF-CEM cells [7]) was 52 ± 4% and the “Total Tasidotin-Derived Proline” value (CCRF-CEM cells [7]) was 24 ± 9 fmol / μg cell protein. For the same molecule, the “Free Proline in Supernatant” value (CCRF-CEM cells [7]; % of supernatant radiolabel) was 48%, the “Proline in P5 in Supernatant” value (CCRF-CEM cells [7]; % of supernatant radiolabel) was 62 ± 10% and the “Share of total uptake as P5, average” value [8] was 16%. For the same molecule, the “Share of total uptake as proline, average” value [8] was 84%, the “Total uptake, average” value [8] was 12 fmol/μg of cell protein and the IC50 [2] was 10 ± 0.4 µM. The “Fold less active as inhibitor of tubulin assembly than dolastatin 10” value ([2]; ratio of tubulin assembly IC50 values) was “more than 12 -fold”, the IC50 (CCRF-CEM cells [9]) was 30 ± 7 nM and the IC50 (MDA-MB-435 line) was 4 nM. The IC50 [10] was 100 to 300 nM, the IC50 [11] was 20 to 36 nM and the “Proline from Pellets” value (HL-60 (TB) cells [12]) was 12.4 fmol / μg cell protein. The “Total Proline in Supernatant (All Forms)” value (HL-60 (TB) cells [12]) was 54 ± 10%, the “Total Tasidotin-Derived Proline” value (HL-60 (TB) cells [12]) was 27 ± 3 fmol / μg cell protein and the IC50 (K-562 cells [13]) was 230 ± 30 nM. The IC50 (RPMI-8226 cells [14]) was 300 ± 20 nM, the IC50 (NCI/ADR-RES) was over 1000 nM and the “-fold difference in IC50” value (CCRF-CEM leukemia cells; CCRF-CEM cells, 12.5 μM BCPP) was 30 -fold. The IC50 (CCRF-CEM leukemia cells; CCRF-CEM cells, without BCPP, cell number) was 40 ± 10 nM, the IC50 (HL-60 (TB) cells [15]) was 36 ± 6 nM and the “Free Proline in Supernatant” value (K-562 cells [16]) was 4.2 fmol / μg cell protein. The “Proline from Pellets” value (K-562 cells [16]) was 9.0 fmol / μg cell protein, the “Total Proline in Supernatant (All Forms)” value (K-562 cells [16]) was 42 ± 9% and the “Total Tasidotin-Derived Proline” value (K-562 cells [16]) was 15.5 ± 2 fmol / μg cell protein. For the same molecule, the “Free Proline in Supernatant” value (K-562 cells [16]; % of supernatant radiolabel) was 64%, the “Proline in P5 in Supernatant” value (K-562 cells [16]; % of supernatant radiolabel) was 36 ± 6% and the “Soluble intracellular radiolabel remaining as tasidotin” value ([17]; 5 min) was “Approximately 48%”. The “Soluble intracellular radiolabel with the mobility of P5” value ([17]; 5 min) was “approximately 17%”, the “Soluble radiolabel that had undergone further metabolism (unbound proline peak)” value ([17]; 5 min) was “approximately 35%” and the “Free Proline in Supernatant” value ([17]; 16 h) was 2.8 fmol / μg cell protein. For the same molecule, the “Proline from Pellets” value ([17]; 16 h) was 7.1 fmol / μg cell protein, the “Total Proline in Supernatant (All Forms)” value ([17]; 16 h) was 41 ± 1% and the “Total Tasidotin-Derived Proline” value ([17]; 16 h) was 12 ± 0.6 fmol / μg cell protein. For the same molecule, the “Free Proline in Supernatant” value [17, 21] was 58%, the “Proline in P5 in Supernatant” value [17, 21] was 42 ± 10% and the “Radiolabel in the unbound proline peak” value ([17]; 96 h) was “approximately 38%”. For the same molecule, the “Radiolabel remaining as tasidotin” value ([17]; 96 h) was “approximately 6%”, the “Total radiolabel with the mobility of P5” value ([17]; 96 h) was “approximately 56%” and the “Free Proline in Supernatant” value (MOLT-4 cells [18]) was 3.5 fmol / μg cell protein. The “Proline from Pellets” value (MOLT-4 cells [18]) was 7.0 fmol / μg cell protein, the “Total Proline in Supernatant (All Forms)” value (MOLT-4 cells [18]) was 46 ± 7% and the “Total Tasidotin-Derived Proline” value (MOLT-4 cells [18]) was 13 ± 3 fmol / μg cell protein. For the same molecule, the “Free Proline in Supernatant” value (MOLT-4 cells [18]; % of supernatant radiolabel) was 59%, the “Proline in P5 in Supernatant” value (MOLT-4 cells [18]; % of supernatant radiolabel) was 41 ± 9% and the IC50 (MOLT-4 cells [19]) was 230 ± 30 nM. It also gave an IC50 (HS 578-T line) of 200 nM.
